Test results reported in ChEMBL document CHEMBL1135478, “From imidazoles to pyrimidines: new inhibitors of cytokine release” (J Med Chem, 2002).

Assays:
[1] = target: T1, MAP kinase p38 (Homo sapiens, UniProt O15264+Q15759+Q16539+P53778); assay: Inhibition of p38 MAP kinase related interleukin (IL1-beta (cytokine) release from human whole blood; format: functional, tissue-based
In short: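 Human whole blood preincubated 15 min (37 °C, 5% CO₂) with compound from 70:30 Cremophor EL/ethanol stock dilutions (vehicle 1% in all samples). Stimulated with LPS (E. coli 026:B6), 1 µg/mL, 4 h, 37 °C. Reaction stopped on ice, then centrifuged. Supernatant IL-1β measured by ELISA. IC50 read from semilog plot of % reduction vs vehicle controls. At least duplicate.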

[2] = target: T1, MAP kinase p38; assay: Inhibition of p38 MAP kinase related interleukin (IL1-beta (cytokine) release from human peripheral blood mononuclear cells
[3] = target: T1, MAP kinase p38; assay: Inhibition of p38 MAP kinase related TNF-alpha release from human whole blood; format: functional, tissue-based
[4] = target: T1, MAP kinase p38; assay: Inhibition of p38 MAP kinase related TNF-alpha release from peripheral blood mononuclear cells (PBMC); format: functional
[5] = target: T1, MAP kinase p38; assay: Inhibition of Mitogen-activated protein kinase p38; format: protein assay

| IC50 [1] | IC50 [2] | IC50 [3] | IC50 [4] | IC50 [5] | Structure (SMILES) |
| --- | --- | --- | --- | --- | --- |
| > 100 µM | 7.7 µM | > 100 µM | 17.8 µM |  | CS(=O)(=O)c1ccc(CSc2ncc(-c3ccc(F)cc3)c(-c3ccncc3)n2)cc1 |
| > 100 µM | 17.8 µM | > 100 µM | 29.9 µM |  | C[S+]([O-])c1ccc(CSc2ncc(-c3ccncc3)c(-c3ccc(F)cc3)n2)cc1 (stereo unspecified) |
| > 100 µM | 7.4 µM | > 100 µM | 60 µM |  | CSc1ccc(CSc2ncc(-c3ccc(F)cc3)c(-c3ccncc3)n2)cc1 |
| 45.5 µM | 5.6 µM | 95.5 µM | 14.1 µM | 36 µM | C[S+]([O-])c1ccc(CSc2ncc(-c3ccc(F)cc3)c(-c3ccncc3)n2)cc1 (stereo unspecified) |

Continued, compound first:

| Structure (SMILES) | IC50 [1] | IC50 [2] | IC50 [3] | IC50 [4] | IC50 [5] |
| --- | --- | --- | --- | --- | --- |
| C[S+]([O-])c1cccc(CSc2nc(-c3ccc(F)cc3)c(-c3ccncc3)[nH]2)c1 (stereo unspecified) | 4.1 µM | 1 µM | 33.5 µM | 23.5 µM |  |
| C[S+]([O-])c1cccc(CSc2ncc(-c3ccc(F)cc3)c(-c3ccncc3)n2)c1 (stereo unspecified) |  | 5.4 µM |  | 6.5 µM | 19 µM |
| C[S+]([O-])c1ccc(CSc2ncc(-c3ccc(F)cc3)c(-c3cccnc3)n2)cc1 (stereo unspecified) | > 100 µM | 75.5 µM | > 100 µM | 54 µM |  |
| C[S+]([O-])c1ccc(CSc2nc(O)c(-c3ccc(F)cc3)c(-c3ccncc3)n2)cc1 (stereo unspecified) | > 100 µM | 25.5 µM | > 100 µM | 27 µM |  |
| C[S+]([O-])c1ccc(CSc2nc(-c3ccc(F)cc3)c(-c3ccncc3)[nH]2)cc1 (stereo unspecified) | 2.78 µM | 0.88 µM | 20.3 µM | 3.65 µM | 4 µM |
| C[S+]([O-])c1ccccc1CSc1nc(-c2ccc(F)cc2)c(-c2ccncc2)[nH]1 (stereo unspecified) | 4 µM | 0.9 µM | 47.5 µM | 15 µM |  |
